Assay results published in ChEMBL document CHEMBL1137696, “Preparation and in vitro evaluation of benzylsulfanyl benzoxazole derivatives as potential antituberculosis agents” (2009).
≈ marks a conversion by molar mass, not a printed value.

Key:
Assay type in all cases: functional
[1] = test system: Mycobacterium tuberculosis; assay: Antimycobacterial activity against multidrug-resistant Mycobacterium tuberculosis 7357/98 after 14 days by micromethod; conditions: 7357/98, 336 h
Outline: (§1)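 MIC by micromethod in Šula semisynthetic medium. Compounds added as DMSO solutions at 1000, 500, 250, 125, 62, 32, 16, 8, 4 and 2 µmol/L. Incubated at 37 °C and read at 14 and 21 days. MIC taken as the lowest concentration that inhibited mycobacterial growth, expressed in µmol/L. INH run as standard. Strains from CNCTC.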

[2] = test system: Mycobacterium tuberculosis; assay: Antimycobacterial activity against multidrug-resistant Mycobacterium tuberculosis 7357/98 after 21 days by micromethod; conditions: 7357/98, 504 h; outline: as §1
[3] = test system: Mycobacterium tuberculosis; assay: Antimycobacterial activity against isoniazid and streptomycin-resistant Mycobacterium tuberculosis 4166/04 after 14 days by micromethod; conditions: 4166/04, 336 h; outline: as §1
[4] = test system: Mycobacterium tuberculosis; assay: Antimycobacterial activity against isoniazid and streptomycin-resistant Mycobacterium tuberculosis 4166/04 after 21 days by micromethod; conditions: 4166/04, 504 h; outline: as §1
[5] = test system: Mycobacterium tuberculosis; assay: Antimycobacterial activity against multidrug-resistant Mycobacterium tuberculosis 4977/03 after 14 days by micromethod; conditions: 4977/03, 336 h; outline: as §1
[6] = test system: Mycobacterium tuberculosis; assay: Antimycobacterial activity against multidrug-resistant Mycobacterium tuberculosis 4977/03 after 21 days by micromethod; conditions: 4977/03, 504 h; outline: as §1
[7] = test system: Mycobacterium tuberculosis; assay: Antimycobacterial activity against multidrug-resistant Mycobacterium tuberculosis 550/04 after 14 days by micromethod; conditions: 550/04, 336 h; outline: as §1
[8] = test system: Mycobacterium tuberculosis; assay: Antimycobacterial activity against multidrug-resistant Mycobacterium tuberculosis 550/04 after 21 days by micromethod; conditions: 550/04, 504 h; outline: as §1

Q: What does the source list for `NC(=S)c1ccc(CSc2nc3ccccc3o2)cc1`?
A: MIC [1]: 32 µM (≈ 9.61 µg/mL); MIC [2]: 32 µM (≈ 9.61 µg/mL); MIC [3]: 8 µM (≈ 2.4 µg/mL); MIC [4]: 16 µM (≈ 4.81 µg/mL); MIC [5]: 32 µM (≈ 9.61 µg/mL); MIC [6]: 32 µM (≈ 9.61 µg/mL); MIC [7]: 8 µM (≈ 2.4 µg/mL); MIC [8]: 16 µM (≈ 4.81 µg/mL)

Q: `O=[N+]([O-])c1cc(CSc2nc3ccccc3o2)cc([N+](=O)[O-])c1` was tested. Which MIC [1] did it give?
A: Its MIC is 4 µM (≈ 1.33 µg/mL).

Q: And the MIC [2]?
A: The MIC was 4 µM (≈ 1.33 µg/mL).

Q: And the MIC [3]?
A: The MIC was 2 µM (≈ 0.663 µg/mL).

Q: What about the MIC [4] of the same compound?
A: The MIC was 4 µM (≈ 1.33 µg/mL).

Q: What about the MIC [5] of the same compound?
A: The MIC was 2 µM (≈ 0.663 µg/mL).

Q: And the MIC [6]?
A: Its MIC is 2 µM (≈ 0.663 µg/mL).

Q: What about the MIC [7] of the same compound?
A: Its MIC is 2 µM (≈ 0.663 µg/mL).

Q: And the MIC [8]?
A: Its MIC is 4 µM (≈ 1.33 µg/mL).
